Screening data: PubChem BioAssay, several laboratories
Hits are enriched below; roughly 2.9% of the tested compounds scored in any of these assays.
MT stabilize HCS: microtubule stabilizers in HeLa cells, primary screen, imaging, high-content imaging; 200,000 tested, 0.83% active; HeLa tubulin immunostaining HCS, 24 h; share of cells brighter than vehicle mean+2SD; % tubulin-high responders, % at 10 µM;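 active = plate Z-score above 3 for both tubulin-high and condensed-nucleus cell shares, with cell loss under 80%, at 10 µM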;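 also: anti alpha tubulin signal scored within the nucleus-defined area of each cell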
Wee1 degr inh: Wee1 degradation inhibitors, primary screen, cell-based, HeLa, Wee1K328M-luciferase, luminescence | Wee1-like protein kinase (Homo sapiens), P30291 | reporter increase, % at 5 µM | HeLa Luc-Wee1K328M stability; 100% = proteasome inhibitor MG132 effect | 220,000 tested, 1.2% active;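 active = activation above the mean of all tested compounds plus 3 SD, set per screening run, cut at about 8.8% in these data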;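 also: cells exposed to compound for 20 h before luminescence read; 0% = DMSO alone and 100% = MG132 at 30 µM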
Target sequence (P30291 whole entry K328M): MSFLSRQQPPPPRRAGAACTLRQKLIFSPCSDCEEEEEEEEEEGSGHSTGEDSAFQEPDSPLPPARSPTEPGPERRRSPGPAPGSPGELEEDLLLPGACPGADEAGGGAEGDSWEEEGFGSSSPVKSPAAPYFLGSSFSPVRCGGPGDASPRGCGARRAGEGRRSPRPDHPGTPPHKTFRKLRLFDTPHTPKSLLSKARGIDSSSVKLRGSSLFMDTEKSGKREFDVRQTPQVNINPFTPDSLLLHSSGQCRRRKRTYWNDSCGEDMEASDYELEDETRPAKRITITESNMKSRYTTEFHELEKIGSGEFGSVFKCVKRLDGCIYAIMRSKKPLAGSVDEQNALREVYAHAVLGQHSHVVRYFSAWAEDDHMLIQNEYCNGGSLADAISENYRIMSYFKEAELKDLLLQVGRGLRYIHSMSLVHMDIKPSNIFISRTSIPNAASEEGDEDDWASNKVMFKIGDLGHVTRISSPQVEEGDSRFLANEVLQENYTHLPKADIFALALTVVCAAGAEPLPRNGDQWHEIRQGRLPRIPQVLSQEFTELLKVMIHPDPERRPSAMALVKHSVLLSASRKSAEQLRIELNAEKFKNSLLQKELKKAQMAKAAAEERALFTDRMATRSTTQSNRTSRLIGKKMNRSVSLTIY
Autophagy HCS: autophagy modulators in MEF cells, primary screen, imaging, high-content, MEF GFP-LC3; calls only at 10 µM (by protocol); 190,000 tested, 0.98% active; MEF GFP-LC3 puncta imaging; test concentration mostly 10 µM; AID 463193, 2010;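 active = percentage of spot-positive cells more than 3 SD above its plate mean, without a fluorescence outlier flag or 80% toxicity; inconclusive = no clear call, values can overlap the other calls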;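 also: spot-positive cell cutoff set from DMSO-treated cells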
b-catenin transl: modulators of beta-catenin nuclear translocation, primary screen, imaging, HeLa cells, immunofluorescence, high-content; nuclear translocation activity, % at 5 µM; 190,000 tested, 0.3% active; AID 1665, 2009;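 active = nuclear translocation activity above 50% at 5 µM, with a well cell count of 50 or more; inconclusive = wells under 50 cells across six images, flagged as toxic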;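 also: per-cell ratio of nuclear to cytoplasmic median beta-catenin stain intensity; plate controls were DMSO negative control for no effect and GSK-3 inhibitor IX positive control for full effect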
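System: Human HeLa cells, endogenous beta-catenin | Compound dosing: 5 µM primary, 0.02–20 µM confirmation | Timing: 24 h compound exposure at 37°C, 5% CO2 | Measured by: Fluorescence imaging of beta-catenin antibody stain plus DAPI | Read-out basis: % activation of per-cell nuclear versus cytoplasmic median beta-catenin signal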
Ins promoter up: insulin promoter activators in MIN6 cells, imaging, high-content screening, mouse beta cells; MIN6 insulin promoter-GFP reporter; hits give high values; 190,000 tested, 0.3% active; z-score at 5 µM;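 active = z-score above 3 at 5 µM with at least 500 cells counted in the well; inconclusive = wells under 500 cells, flagged as cytotoxic or low count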
Starred values were filed as active, the others as inactive; i = inactive; ? = inconclusive; . = not tested or not shown; + = active, no number; ! = a repeat was not active.

SMILES	MT stabilize HCS	Wee1 degr inh	Autophagy HCS	b-catenin transl	Ins promoter up
Cc1ccc(C)c(NC(=O)C(C)CC2COCCO2)c1 (stereo not given)	3.4	0.2	i	-0.1	3.45*
COc1cc(C(=O)N/N=C/c2sc(N3CCOCC3)nc2-c2ccccc2)cc(OC)c1OC	2.8	-0.1	i	-1.2	-1.57
COCCCNCCOc1ccc(C(C)(C)c2ccccc2)cc1	2.9	9.7*	i	-0.5	0.45
CCn1c(=O)c(=O)[nH]c2cc(C(=O)NC3CC3)ccc21	5.0	2.2	i	-1.7	0.08
COC(=O)COc1cccc2c(=O)n(CC(=O)NCc3ccc(F)cc3)ccc12	20.1*	11.7*	i	-1.8	0.26
O=c1[nH]ncc(N2CCN(Cc3ccccc3)CC2)c1Cl	3.2	0.8	i	-0.7	-0.98
CCN(CC)c1cccc(OCC(=O)N(C)CCC#N)c1	10.6	-0.6	+	-2.3	-0.19
O=c1oc2ccccc2c(Nc2ccc3ccccc3c2)c1[N+](=O)[O-]	46.0*	3.4	i	13.9	0.1
CCOc1c(Br)cc(CNc2ccc3c(c2)OCCO3)cc1OC	12.5	5.8	i	132.4*	-1.4
CCOC(=O)C(C)Oc1cccc2c(=O)n(CC(=O)NCc3ccccc3)ccc12 (stereo not given)	.	-1.4	.	50.7*	0.32
CCOc1ncccc1C(=O)NCc1ccc(OC)cc1	35.8*	2.1	i	24.3	0.62
COc1ccc(/C=c2/sc3n(c2=O)C(c2ccccc2OC)C2=C(N=3)c3ccccc3CC2)cc1O (stereo not given)	33.4*	2.9	i	1.3	-0.84
[O-][n+]1cccc2ncc3cscc3c21	4.0	-0.5	i	-0.1	0.15
COc1cc(C2C3=C(Nc4ncnn42)c2ccccc2CC3)cc(OC)c1OC (stereo not given)	17.5*	-0.7	i	135.3*	-0.28
COCCNCC(=O)Nc1ccc(C)c(S(=O)(=O)N2CCCCC2)c1	1.4	-3.4	i	-3.2	0.66
CCN1C(=O)/C(=C/C=C2/CCCN2C)OC1=S	1.3	3.2	i	0.8	1.09
O=[N+]([O-])c1cccc(-c2nc(-c3cccs3)c(-c3cccs3)[nH]2)c1	1.6	1.7	i	0.2	-0.72
OC1(c2cccc(C(F)(F)F)c2)CCN(c2ncnc3c2[nH]c2ccccc23)CC1	6.0	-2.0	+	.	.
O=C(N/N=C/c1ccncc1)c1nn(Cc2ccccc2)c(=O)c2ccccc12	5.9	-0.4	i	-3.4	-0.38
Cc1ccc(S(=O)(=O)N(CC(=O)N=Nc2c(O)[nH]c3ccccc23)c2ccc(C)c(C)c2)cc1	19.7*	0.5	i	17.9	-0.34
O=C(O)c1ccc(-c2nc(-c3ccc(Cl)cc3)cs2)cc1	2.0	7.7	i	1.1	1.14
Cc1ccc(NC2=NC3(CCCC3)N=C(N)N2)c(C)c1	24.6*	0.4	i	-1.1	0.13
Cc1ccc(C)c(OCC(=O)N/N=C/c2ccsc2)c1	4.1	-2.4	i	.	.
CC(C)CC(NC(=O)C(COCc1ccccc1)NC(=O)OC(C)(C)C)C(=O)NN (stereo not given)	1.7	-0.3	i	1.2	-0.3
O=C(c1ccc(-c2ccccc2)cc1)C1CCCN(Cc2ccncc2)C1 (stereo not given)	3.0	3.0	i	-0.3	-1.11
SMILES	MT stabilize HCS	Wee1 degr inh	Autophagy HCS	b-catenin transl	Ins promoter up
CCC(C)(C)n1nnnc1C(c1cc2cc(C)cc(C)c2[nH]c1=O)N1CCN(Cc2ccc3c(c2)OCO3)CC1 (stereo not given)	10.4	-0.8	+	-5.9	.
COc1ccc(CNCC(O)(c2ccc(F)cc2)c2ccc(F)cc2)cc1	0.9	3.5	+	-1.5	0.56
O=C(CSc1n[nH]c(=O)[nH]c1=O)NC1CC1	6.6	-2.6	i	-4.6	0.17
CN(C)c1ccc(/C=C/c2ccc3c4ccccc4ccc3[n+]2-c2ccccc2)cc1	82.7	-3.7	+	?	?
COc1ccc(CCn2c(-c3ccc(OC)cc3)nc3c(c(=O)c4ccccc4n3C)c2=O)cc1	.	1.0	.	-0.8	-1.03
Cc1noc(C)c1COc1cccc(C(=O)OC(C)C(=O)Nc2ccc3c(c2)OCO3)c1 (stereo not given)	25.5*	3.6	i	95.0*	-0.32
CC1=CC(=O)N(c2ccn(C)n2)C1=O	.	-0.3	.	-0.4	-0.02
COC(=O)c1ccc2c(=O)[nH]c(CSc3nc(C)cs3)nc2c1	6.8	0.7	+	2.8	-0.16
CCC(=O)Nc1ccc(/C(C)=N/NC(=O)c2c(-c3ccccc3Cl)noc2C)cc1	2.8	0.2	i	6.5	0.17
CC(C)NC(=O)Cn1cc(C(=O)COc2ccccc2)c2ccccc21	1.9	-2.2	i	1.9	0.6
COc1cc(C2C=C(c3cccs3)Nc3ncnn32)cc(OC)c1OC (stereo not given)	3.0	-2.4	i	118.8*	-0.59
